Source: PubChem BioAssay
An excerpt weighted towards active compounds, which were near 2.9% of everything screened.
CHO parental Ca: counter-screen for OX1R antagonists: effect in parental CHO cells; parental CHO-K1, ATP-induced calcium, Fluo-8 fluorescence; inhibition, % at 5.6 µM; hit rate 0.63% among 330,000;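 active means inhibition above that plate's mean sample inhibition plus 3 SD, cut at about 26% in these data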;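 further: 0% = ATP-challenged DMSO wells and 100% = DMSO wells without ATP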
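Assay system: untransfected parental CHO cell line. Also added: ATP agonist challenge. Dosing: one dose, 5.6 µM nominal. Measured by: Fluo-8 fluorescence. Read-out: % inhibition. Benchmarks: ATP wells versus no-ATP DMSO wells. Repeats: no replicates.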
OX1R antag-1: antagonists of human orexin 1 receptor (OX1R). OX1R-expressing cells, FRET antagonist read-out. inhibition, % at 6.6 µM. hit rate 1.8% among 330,000. AID 485270; in the data active means inhibition mostly above about 38%, no sharp cut-off; inactive means mostly below about 40%;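 further: 0% = agonist challenge alone and 100% = reference antagonist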
Target sequence (O43613 whole entry, looked up): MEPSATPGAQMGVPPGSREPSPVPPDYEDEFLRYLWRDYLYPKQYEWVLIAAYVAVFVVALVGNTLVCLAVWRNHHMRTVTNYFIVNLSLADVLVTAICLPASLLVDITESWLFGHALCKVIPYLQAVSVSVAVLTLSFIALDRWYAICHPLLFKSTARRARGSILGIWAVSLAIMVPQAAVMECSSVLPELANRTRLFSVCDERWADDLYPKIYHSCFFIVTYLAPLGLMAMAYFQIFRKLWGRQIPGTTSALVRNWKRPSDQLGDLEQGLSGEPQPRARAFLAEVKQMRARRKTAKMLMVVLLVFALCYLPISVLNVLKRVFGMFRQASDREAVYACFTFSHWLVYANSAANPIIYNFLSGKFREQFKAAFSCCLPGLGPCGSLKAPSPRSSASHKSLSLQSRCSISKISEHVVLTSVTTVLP
OX1R antag-2: blocks the human orexin 1 receptor; inhibition, % at 5 µM; hit rate 0.43% among 330,000; CHO/OX1R cells, Fluo-8 calcium fluorescence, orexin A;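 active means inhibition above its plate's threshold, mean inhibition of all tested compounds on the plate plus 3 SD, cut at about 37% in these data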;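 further: 0% = orexin A challenge wells and 100% = SB-334867-A antagonist wells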
CHO-K1 Ca antag: M1 antagonist counterscreen hit in parental CHO-K1 cells; inhibition, % at 3 µM; ATP-induced calcium, Fluo-8 fluorescence; hit rate 0.6% among 360,000;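 active means inhibition above a per-plate cutoff, the plate's mean sample inhibition plus 3 SD, cut at about 24% in these data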;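 further: 0% = DMSO plus EC80 ATP and 100% = DMSO alone without ATP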
M1 ag parental: counter-screen for M1 agonists: effect in parental CHO-K1 cells; activation, % at 3 µM; hit rate 0.48% among 360,000; AID 602248; Fluo-8 calcium fluorescence; scaled to maximal ATP response, vehicle zero; in the data active means activation above about 15%;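 further: untransfected CHO-K1 host cells lacking M1 receptor as counterscreen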
M1 PAM parental: M1 PAM counterscreen hit in parental CHO-K1 cells. ATP EC20, Fluo-8 calcium fluorescence; 0% at ATP EC20, 100% at ATP max. activation, % at 3 µM. hit rate 0.02% among 360,000;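 active means activation above the run cutoff, the mean activation of all test compounds plus 3 SD, cut at about 40% in these data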;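 further: peak over basal fluorescence ratio in a 140 s read after ATP addition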
Numbers without * were called inactive; . = no result shown.

SMILES	CHO parental Ca	OX1R antag-1	OX1R antag-2	CHO-K1 Ca antag	M1 ag parental	M1 PAM parental
CCCn1c(SCC(=O)Nc2ccc(F)c(Cl)c2)nc(O)cc1=O	30*	4	13	2	-1	4
CCCC(=O)NC1=C(Cl)C(=O)c2ccccc2C1=O	.	.	.	-11	1	30
O=C(NNC(=O)C1CC1)c1cc2cc3ccccc3nc2s1	5	54*	-17	10	0	-7
COc1cccc(/C=C2\SC(=S)N(CCC(=O)NNC(=O)c3ccccc3OC)C2=O)c1	-9	14	-17	-16	3	13
O=C(NC(NC(=S)Nc1ccccc1Cl)C(Cl)(Cl)Cl)c1cccc(Cl)c1 (stereo not drawn)	4	46	19	24*	14	-1
O=C(Nc1cnn(Cc2ccc(Cl)cc2)c1)c1ccc([N+](=O)[O-])cc1	64*	16	14	-6	2	14
CCC(=O)c1cn(CC(=O)Nc2cccc(OC)c2)c2ccccc12	-8	6	-25	7	0	7
COc1cccc(C(NC(C)=O)c2nc(-c3ccc(C)c(C)c3)cs2)c1 (stereo not drawn)	.	.	.	26*	0	-17
CCN1C(=NCCN2CCOCC2)N[C@@H](c2ccccc2)C(C(=O)OC)=C1C	-12	24	-23	26*	-1	-21
CCOc1ccc(NC(=S)Nc2ccc3nsnc3c2)cc1	-12	113*	-12	-3	4	12
COC(=O)c1ccc2c(c1)C(C)(C)C(/C=C/c1ccc(OC)c(OC)c1OC)=[N+]2C	8	7	5	-4	0	14
N#CC1=C(N)OC2=C(C(=O)CCC2)C1c1cc2c(cc1Cl)OCO2 (stereo not drawn)	-2	14	-12	24*	0	-24
CC(=O)c1cccc(N(C(=O)CS(=O)CC(=O)Nc2ccc(F)cc2)C(C(=O)NC2CCCCC2)c2ccc(C)o2)c1 (stereo not drawn)	-23	23	-10	10	0	-7
CCOc1ccccc1NC(=O)C(Sc1nnc2ccccn12)c1ccccc1 (stereo not drawn)	-15	41*	-6	-12	1	22
N#C/C(=C\c1ccc(Sc2nc3ccccc3[nH]2)o1)c1ccccc1	32	74*	56*	12	13	4
Cc1cccc(C)c1NC(=O)c1sccc1SCc1cccc(C(F)(F)F)c1	53*	31	37*	5	0	-1
CCN1CCN(CCCNC(=O)c2ccc(/C=C3/Sc4ccccc4N(Cc4ccccc4F)C3=O)cc2)CC1	-16	15	-23	-13	7	18
Cc1cc(/C=C2\SC(=S)NC2=O)cc(C)c1O	3	46*	-4	-4	2	-2
CCNc1nc(OC)nc(Oc2ccc(=O)n(-c3ccccc3)n2)n1	-11	11	-9	24*	-1	-4
CCOC(=O)c1c(-c2ccc(OC)cc2)csc1NC(=O)CNCc1ccco1	-20	46*	-8	-5	1	6
CC1=CC(C)(C)N(S(=O)(=O)c2ccc(C)cc2)c2cc(C)ccc21	49*	18	1	-11	0	17
C=CCn1c(NC(=O)c2ccccc2Cl)c(C#N)c2nc3ccccc3nc21	8	69*	-3	-1	6	5
CC(O)(c1ccccc1)c1nc(-c2ccc(S(C)(=O)=O)cc2)cs1 (stereo not drawn)	.	.	.	-7	1	9
Cc1cccc(C(=O)NCC(=O)N2CCN(c3ccc(Cl)cc3)CC2)c1	-13	1	-23	-13	16*	12
CCCCOP(=O)(c1ccc(N(C)C)cc1)C(Nc1ccccc1)c1ccccc1 (stereo not drawn)	-16	31	-18	11	27*	14
SMILES	CHO parental Ca	OX1R antag-1	OX1R antag-2	CHO-K1 Ca antag	M1 ag parental	M1 PAM parental
CN(C)c1ccc(/C=C2/C[N+](C)(C)C/C(=C/c3ccc(N(C)C)cc3)C2=O)cc1	.	.	.	-11	3	15
CS(=O)(=O)N1CCCC(c2nc(-c3ccc(S(=O)(=O)NCc4ccccc4)cc3)no2)C1 (stereo not drawn)	21	35	0	34*	15	-14
COc1cccc(Nc2nn3c(=O)c4ccccc4nc3s2)c1	-14	39*	14	-5	1	-19
Cc1cccc(C(=O)NC2=NCCS2)c1	-14	21	-26	9	0	-5
O=C(COc1ccc(Br)cc1)Nc1ccncc1	10	22	18	10	4	-6
Cc1ccccc1S(=O)(=O)N1[C@@H](c2ccccc2)C(C(=O)O)=CC[C@H]1c1ccc(Cl)cc1	-20	76*	7	-14	-1	24
CCC1(c2ccccc2)NC(=O)N(CC(=O)Nc2ccccc2C(=O)NC2CC2)C1=O (stereo not drawn)	6	3	-24	-16	2	26
C=CCn1c(SCC(=O)NCc2ccco2)nc2sc3c(c2c1=O)CCCC3	-17	19	-28	-15	0	-7
CN1CCN(CC(=O)N2c3ccccc3Sc3ccccc32)CC1	-1	0	-13	-6	2	10
Oc1c(CN2CCCC(C(F)(F)F)C2)cc(Cl)c2ccccc12 (stereo not drawn)	-2	17	0	-11	2	12
Cc1ccc(C(=O)N/N=C\c2ccc([N+](=O)[O-])s2)cn1	-13	53	-8	4	0	-10
COc1cccc(O)c1CN1CCC(Oc2ccc(C(=O)NCc3ccccn3)cc2)CC1	-14	9	-23	-2	2	-11
CCc1ccc[n+](-c2[nH]c(=O)sc2/C=N/N=C(\N)[O-])c1	-4	30	-8	-7	0	8
N#Cc1ccc(COn2nnc3ccccc32)cc1	-5	22	-5	-8	1	20
COc1ccccc1N(CC(=O)NCc1ccccc1)S(=O)(=O)c1cccs1	.	.	.	-6	3	-8
CC(=O)N1CCN(C(=O)CCCNC(=O)c2ccc(Cl)cc2)CC1	-2	31	8	-1	1	3
COc1ccc(-c2nn(-c3ccccc3)cc2C(=O)N2CCN(C(=O)c3ccco3)CC2)cc1	-19	7	-36	6	-1	-17
Cc1cccc(N)c1-c1c(C)cccc1N	-2	4	-7	-11	0	4
CCOC(=O)C1CCCN(C(=O)c2cccc(S(=O)(=O)N(C)c3ccc(C)cc3)c2)C1 (stereo not drawn)	-11	58*	31	2	1	-5
Cc1cc(C)cc(NC(=O)c2ccc([N+](=O)[O-])o2)c1	.	.	.	-12	1	28
Cc1cc(C)c(OCC(=O)OCC(=O)NC2CCC(C)CC2)c(C)c1 (stereo not drawn)	-10	7	-15	13	0	-25
